High-throughput results from PubChem.
Most compounds without a hit are left out; they make up all but 4.5% or so of the library.
APP 5'UTR act: APP 5'UTR luciferase reporter activation. SH-SY5Y APP 5'UTR luciferase reporter, luminescence; zero percent = DMSO vehicle wells. activation, % at 2 µM. AID 1276. hit rate 1% among 190,000;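 active = activation above a set limit, based on mean plus 3 SD of controls, cut at about 140% in these data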
AHR activator: activates the human aryl hydrocarbon receptor | P35869 | AHR-responsive luciferase reporter cells, luminescence | activation, % at 5 µM | hit rate 2.5% among 320,000 | AID 2796; in the data active = activation above about 47%;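 also: 0% = vehicle wells and 100% = reference agonist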
STAT1 act: increases IFN-gamma driven STAT1 reporter signal. NIH 3T3 STAT1-luciferase reporter, luminescence; 100% = IFN-gamma alone, no compound. activation (% of control), % at 5.5 µM. hit rate 2.6% among 200,000;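 active = activation above the screen-wide mean activation plus 3 SD, cut at about 130% in these data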;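 also: raw ratio to IFN-gamma control signal so 100% means no change and 0% no light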
PERK inh: blocks human PERK kinase; inhibition, % at 5.6 µM; hit rate 0.17% among 220,000; CHO PERK-DD fusion, SEAP luminescence translation reporter; AID 1416; Q9NZJ5;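 active = inhibition above the mean inhibition of all tested compounds plus 3 SD, set separately per screening campaign, cut at about 2.9% in these data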;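 also: PERK kinase domain activated by AP20187 dimerizer at 100 nM; 0% = DMSO with dimerizer and 100% = rapamycin at 8.4 µM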
NF-kB expr up: raises NF-kB expression in human neuronal cells. fold change at 12.5 µM. NF-kB reporter expression; hits give high values. hit rate 1.6% among 190,000; in the data active = fold change above about 3.3
Mdm2 ligase inh: blocks human Mdm2 ubiquitin ligase activity. Q00987. signal enhancement, % at 5 µM. AID 1230. hit rate 0.11% among 210,000. cell-based MDM2 ubiquitination luciferase reporter, 2 h; 0 = plate control, 100 = twice control, blank-subtracted;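 active = signal enhancement of 30% or more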;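 also: luminescence tracks abundance of the self-degrading MDM2-luciferase fusion protein; higher signal means inhibition of MDM2 E3 ligase activity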
Target sequence (Q00987 whole entry, looked up, the tested form may be a part): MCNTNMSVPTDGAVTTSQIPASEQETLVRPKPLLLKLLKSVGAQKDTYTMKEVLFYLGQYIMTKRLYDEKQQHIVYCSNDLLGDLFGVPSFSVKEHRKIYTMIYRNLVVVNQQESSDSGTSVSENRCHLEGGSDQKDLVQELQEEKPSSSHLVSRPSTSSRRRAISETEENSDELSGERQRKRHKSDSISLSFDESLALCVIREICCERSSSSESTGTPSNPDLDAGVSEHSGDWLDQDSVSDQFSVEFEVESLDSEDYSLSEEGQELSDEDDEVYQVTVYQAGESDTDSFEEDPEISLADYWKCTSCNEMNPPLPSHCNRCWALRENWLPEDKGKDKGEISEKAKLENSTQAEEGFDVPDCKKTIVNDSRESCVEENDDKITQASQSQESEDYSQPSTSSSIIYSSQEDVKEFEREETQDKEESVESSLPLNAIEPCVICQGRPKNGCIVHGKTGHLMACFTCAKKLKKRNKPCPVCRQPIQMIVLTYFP
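Material: Stable MDM2–luciferase fusion reporter cells | Amount: 2000 cells seeded into each well | Dosing: One concentration, 5 µM, with 0.2% DMSO | Incubation: 4 h cell settling then 2 h compound exposure, 37 °C | Measured by: Luciferase luminescence | Read-out basis: % enhancement relative to plate controls after blank subtraction | Benchmarks: Control and blank well means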
Active calls of the source: *; ! = not confirmed by another sample.

Cc1cccc2c(N=Nc3ccccc3)c(O)[nH]c12 was read as AHR activator 76.2*.
Screening COCCn1nnnc1SCC(=O)Nc1ccc2c(c1)OCO2 returned APP 5'UTR act 37.2, AHR activator 68.1*, STAT1 act 104.7, PERK inh 1.1, NF-kB expr up 1.22 and Mdm2 ligase inh -12.4.
Screening C/C(CC(=O)NCc1ccccc1Cl)=N/NC(=O)c1ccccn1 returned AHR activator 2.7.
COc1cc(Cl)ccc1NC(=O)COc1ccccc1C(=O)NN was read as APP 5'UTR act 20.6, AHR activator 76.5*, STAT1 act 93.0, PERK inh -0.7, NF-kB expr up 1.16 and Mdm2 ligase inh 0.7.
O=C(NNc1c2ccccc2nc2ccccc12)c1ccccc1O was read as APP 5'UTR act -1.4, AHR activator 128.6*, STAT1 act 108.2, PERK inh -0.3, NF-kB expr up 1.02 and Mdm2 ligase inh 2.4.
Cc1cc(=O)[nH]c(SCC(=O)Nc2ccc3c(c2)OCCO3)n1 was read as APP 5'UTR act -4.8, AHR activator 2.3, STAT1 act 91.9, PERK inh 3.3*, NF-kB expr up 1.11 and Mdm2 ligase inh -38.4.
`COc1ccc(C(=O)/C=C/Nc2ccccn2)c(OC)c1` gave AHR activator -5.0, PERK inh -0.4 and Mdm2 ligase inh -27.1.
`CCOc1ccccc1C(=O)Nc1nnc(C(C)C)s1` gave APP 5'UTR act 1.4, AHR activator 57.3*, STAT1 act 115.7, PERK inh -0.2, NF-kB expr up 1.38 and Mdm2 ligase inh -7.9.
Screening Cn1ccnc1C1CCCCN1Cc1nc(-c2ccc(Cl)cc2)no1 (stereo not drawn) returned APP 5'UTR act 7.6, AHR activator 6.4, STAT1 act 98.8, PERK inh 0.2, NF-kB expr up 1.15 and Mdm2 ligase inh -3.0.
Cc1nc(NC(=O)COc2ccccc2)sc1C(=O)Nc1ccccc1 was read as APP 5'UTR act -9.7, AHR activator 66.0*, STAT1 act 98.0, PERK inh -0.4, NF-kB expr up 1.1 and Mdm2 ligase inh -4.6.
CCN(CC)C(=O)c1[nH]cnc1C(=O)N[C@@H](C)C(=O)OC(C)(C)C was read as APP 5'UTR act -1.4, AHR activator 5.2, STAT1 act 105.5, PERK inh 0.4 and NF-kB expr up 1.13.
Screening CCC(CNc1cc(OC)cc2cccnc12)NC1CCCCC1 (stereo not drawn) returned AHR activator 48.5*, PERK inh -0.8 and Mdm2 ligase inh -6.0.
`CC(=O)NNC(=S)Nc1cccc(F)c1` gave AHR activator -3.1, PERK inh 1.4 and Mdm2 ligase inh -6.8.
CC(C)NS(=O)(=O)c1ccc2c(c1)NCC2 was read as APP 5'UTR act 7.7, AHR activator 1.8, STAT1 act 102.2, PERK inh -0.2, NF-kB expr up 0.95 and Mdm2 ligase inh -0.5.
Screening COC(c1ccccc1)c1nnc(CCC(=O)N(C)CCOc2ccccc2)o1 (stereo not drawn) returned APP 5'UTR act 34.5, AHR activator 1.2, STAT1 act 134.6*, PERK inh -0.5, NF-kB expr up 2.25 and Mdm2 ligase inh -10.4.
`NCCCC[C@@H]1NC(=O)[C@H](CCC(=O)O)NC(=O)c2cc([N+](=O)[O-])cc(I)c2OCC[C@@H](C(N)=O)NC1=O` gave APP 5'UTR act -6.8, AHR activator 4.5, STAT1 act 105.3, PERK inh 0.2 and NF-kB expr up 1.13.
For COc1ccc(-c2nnc(N(C)C(=O)C3CCCO3)s2)cc1 (stereo not drawn) the results were APP 5'UTR act 54.6, AHR activator 0.4, STAT1 act 121.4, PERK inh 0.4, NF-kB expr up 2.64 and Mdm2 ligase inh -12.0.
CC(=O)c1ccc(N2CCN(CC(=O)Nc3ccccc3C(=O)NC3CC3)CC2)c(F)c1 was read as AHR activator -1.1.
COc1ccc(N2C(N)=NC(N)=NC2(C)C)cc1 was read as APP 5'UTR act -7.9, AHR activator -1.9, STAT1 act 102.6, PERK inh 0.5, NF-kB expr up 3.92* and Mdm2 ligase inh -18.3.
Screening CCOC(=O)CNC(=O)CSc1nnc(CCc2nc3ccccc3[nH]2)n1C returned AHR activator 0.8.
For Cc1cnc(NC(=O)Cc2ccccc2Cl)s1 the results were AHR activator 11.2.
`Cc1ccc(NC(=O)c2ocnc2C)cc1Cl` gave APP 5'UTR act 73.0, AHR activator 11.8, STAT1 act 144.7*, PERK inh -0.2, NF-kB expr up 2.7 and Mdm2 ligase inh -6.6.
O=C(Nc1ccc(-c2n[nH]c(=S)o2)cc1)c1ccccc1Cl was read as AHR activator 6.2.
For O=C(NN=C1CCCCC1)c1ccccc1-n1cccc1 the results were AHR activator 48.5*.
CSc1nc2ccc(NC(=O)c3cccs3)cc2s1 was read as AHR activator -1.3.
`Nc1ccc(O)c2ccccc12` gave AHR activator 57.3*.
For CC(C)(C)n1ncc2c(=O)n(CC(=O)c3ccc(Cl)cc3)cnc21 the results were APP 5'UTR act 120.9, AHR activator -1.0, STAT1 act 153.8*, PERK inh 0.6, NF-kB expr up 2.81 and Mdm2 ligase inh -9.7.
`Cc1cc([N+](=O)[O-])ccc1NC(=O)CSc1nncn1-c1ccccn1` gave AHR activator -4.2.
`O=C(Nc1cnc2ccccn2c1=O)c1ccc(Cl)cc1Cl` gave APP 5'UTR act 152.8*, AHR activator -3.9, STAT1 act 62.7, PERK inh 1.1, NF-kB expr up 1.73 and Mdm2 ligase inh -58.0.
`Cc1ncoc1C(=O)Nc1cccc(Cl)c1` gave APP 5'UTR act 14.8, AHR activator 10.6, STAT1 act 127.7, PERK inh 1.4 and NF-kB expr up 1.63.
For O=C(NCCOc1ccccc1)C(c1ccccc1)c1ccccc1 the results were APP 5'UTR act -13.4, AHR activator 2.2, STAT1 act 101.8, PERK inh -0.8, NF-kB expr up 1.1 and Mdm2 ligase inh -4.1.
